Legend:
[1] = target: T1, Polyunsaturated fatty acid lipoxygenase ALOX15B (Homo sapiens) (UniProt O15296); test: Competitive inhibition of human 15-LOX-2 assessed as equilibrium dissociation constant from catalytic site by measuring 15-HpETE by Dixon plots and Dixon replots analysis
T1 sequence (whole entry): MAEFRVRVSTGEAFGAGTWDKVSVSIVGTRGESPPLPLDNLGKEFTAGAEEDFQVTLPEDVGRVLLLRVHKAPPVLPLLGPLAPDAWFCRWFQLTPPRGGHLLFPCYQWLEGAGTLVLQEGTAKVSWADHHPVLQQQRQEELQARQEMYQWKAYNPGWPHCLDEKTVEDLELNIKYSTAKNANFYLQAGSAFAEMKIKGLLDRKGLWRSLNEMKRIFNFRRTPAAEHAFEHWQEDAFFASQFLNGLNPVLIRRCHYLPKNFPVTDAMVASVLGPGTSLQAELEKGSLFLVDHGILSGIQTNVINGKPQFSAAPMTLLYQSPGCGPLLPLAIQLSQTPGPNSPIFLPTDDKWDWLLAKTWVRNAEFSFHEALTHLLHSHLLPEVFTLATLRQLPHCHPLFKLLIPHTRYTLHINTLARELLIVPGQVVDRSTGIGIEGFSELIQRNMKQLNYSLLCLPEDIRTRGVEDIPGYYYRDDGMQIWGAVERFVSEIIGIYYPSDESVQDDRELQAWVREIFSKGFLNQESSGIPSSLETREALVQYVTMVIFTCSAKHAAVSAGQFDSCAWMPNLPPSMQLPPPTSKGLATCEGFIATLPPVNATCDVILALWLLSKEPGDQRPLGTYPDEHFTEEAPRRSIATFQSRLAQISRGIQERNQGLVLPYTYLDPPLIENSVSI
Summary of the method: (§1)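 Steady-state kinetics with h15-LOX-2 at 23 °C in stirred 25 mM HEPES pH 7.5, 0.01% Triton X-100, with 0.7–20 μM AA, reaction started by adding enzyme. Initial rates at varied inhibitor levels were fit to Henri-Michaelis-Menten for Vmax and Km. Slopes from Dixon plots (1/v vs [I]) were replotted against 1/[S]. Kic = (Km/Vmax)/replot slope; Kiu = (1/Vmax)/replot y-intercept.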

[2] = target: T2, Polyunsaturated fatty acid lipoxygenase ALOX8 (Mus musculus, UniProt O35936); test: Inhibition of mouse 15-LOX2 assessed as enzymatic rate using arachidonic acid as substrate by UV/Vis spectrophotometric analysis
T2 sequence (O35936 whole entry): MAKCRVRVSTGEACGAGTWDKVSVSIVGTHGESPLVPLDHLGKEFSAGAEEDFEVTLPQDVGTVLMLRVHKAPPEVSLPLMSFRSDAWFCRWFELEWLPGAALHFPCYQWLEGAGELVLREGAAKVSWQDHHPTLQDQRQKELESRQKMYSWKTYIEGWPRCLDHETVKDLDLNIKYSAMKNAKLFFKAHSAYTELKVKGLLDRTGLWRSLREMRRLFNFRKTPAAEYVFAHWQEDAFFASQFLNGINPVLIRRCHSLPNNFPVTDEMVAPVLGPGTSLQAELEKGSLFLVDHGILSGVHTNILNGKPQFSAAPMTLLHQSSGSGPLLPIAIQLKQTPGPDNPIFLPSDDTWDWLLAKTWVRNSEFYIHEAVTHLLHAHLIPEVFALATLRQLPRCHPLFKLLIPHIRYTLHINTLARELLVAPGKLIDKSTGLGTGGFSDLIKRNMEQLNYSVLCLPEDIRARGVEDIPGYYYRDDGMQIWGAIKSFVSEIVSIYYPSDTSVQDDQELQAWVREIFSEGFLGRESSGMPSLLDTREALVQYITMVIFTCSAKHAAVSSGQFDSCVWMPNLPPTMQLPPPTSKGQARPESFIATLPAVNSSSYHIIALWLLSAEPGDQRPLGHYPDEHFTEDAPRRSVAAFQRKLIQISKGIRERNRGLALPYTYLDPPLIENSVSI

[3] = species: Homo sapiens; test: Selectivity ratio of IC50 for inhibition of human 15-LOX-1 to IC50 for inhibition of human 15-LOX-2
Summary of the method: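 h15-LOX-1 (~60 nM total protein) was run at 23 °C, stirred, in 25 mM HEPES pH 7.5, 0.01% Triton X-100 and 10 μM AA. Diene product was read at 234 nm. Inhibition at 25 μM inhibitor was taken against the DMSO rate, in duplicate.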

[4] = species: Homo sapiens; test: Selectivity ratio of IC50 for inhibition of human 12-LOX to IC50 for inhibition of human 15-LOX-2
Summary of the method: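 Conjugated diene formation was followed at 234 nm. Rates were compared with the DMSO control at a single 25 μM inhibitor concentration, in duplicate.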

[5] = system: HEK-293T; test: Cytotoxicity against human HEK293T cells expressing human 15-LOX-2 at 10 uM measured after 1 hr by cell survival assay; assay type: cell-based
Summary of the method: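 HEK293T cells stably overexpressing h15-LOX-2 were kept in MEM with 10% FBS, 2 mM glutamine, penicillin/streptomycin and 640 ug/ml G418. Cells were exposed to 0.2% DMSO, 10 μM or 20 μM inhibitor for 1 h. Medium was then replaced and cells were checked daily for death.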

[6] = species: Homo sapiens; test: Selectivity ratio of IC50 for inhibition of human 5-LOX to IC50 for inhibition of human 15-LOX-2
[7] = species: Homo sapiens; test: Selectivity ratio of IC50 for inhibition of human COX2 to IC50 for inhibition of human 15-LOX-2
Summary of the method: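 Ovine COX-1 or human recombinant COX-2 (~3 μg) was used in 0.1 M Tris-HCl pH 8.0 with 5 mM EDTA, 2 mM phenol and 1 μM hemin at 37 °C. Inhibitor was preincubated with enzyme for 5 min, then ~100 μM AA was added. O2 consumption was recorded with an oxygen electrode, and rates were compared to the DMSO control, in duplicate.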

[8] = species: Homo sapiens; test: Selectivity ratio of IC50 for inhibition of ovine COX1 to IC50 for inhibition of human 15-LOX-2
[9] = target: Prostaglandin G/H synthase 1 (Ovis aries) (UniProt P05979); test: Inhibition of ovine COX-1 assessed as enzymatic rate using arachidonic acid as substrate by oxygen electrode measurement of oxygen consumption
[10] = target: T1, Polyunsaturated fatty acid lipoxygenase ALOX15B (Homo sapiens); test: Uncompetitive inhibition of human 15-LOX-2 assessed as equilibrium dissociation constant from secondary site by measuring 15-HpETE by Dixon plots and Dixon replots analysis; summary of the method: as §1

Kic [1] | IC50 [2] | Ratio IC50 [3] | Ratio IC50 [4] | Ratio IC50 [6] | Ratio IC50 [7] | Ratio IC50 [8] | IC50 [9] | Kiuc [10] | Structure (SMILES) | Activity [5]
0.7 µM | > 50 µM | > 50 | > 50 | > 50 | > 50 | > 50 | > 100 µM | – | FC(F)(F)c1ccc(CSc2nccn2-c2ccccc2)cc1 | Non-Toxic
0.9 µM | > 50 µM | > 50 | > 50 | > 50 | > 50 | > 50 | > 100 µM | 3.4 µM | CCc1ccc(CSc2nccn2-c2ccccc2)cc1 | Non-Toxic
– | – | – | – | – | – | – | – | – | Cc1ccc(CSc2ncn(-c3ccccc3)n2)cc1 | Non-Toxic
– | > 50 µM | – | – | – | – | – | > 100 µM | – | Brc1ccc(CSc2nccn2-c2ccccc2)cc1 | Non-Toxic
